Screening data deposited in PubChem by several laboratories.
Compounds with a hit are over-represented: about 1.8% of the library has one in this group of screens.
SUMO HTRF inh: blocks human SUMOylation mediated by UBC9; P63279; AID 2006; HTRF SUMOylation assay, SAE1/SAE2 + UBC9, in vitro; inhibition, % at 35 µM; 290,000 compounds, 0.36% hits; in the data active means inhibition above about 50%, passing the limit was not always enough
Target sequence (P63279 whole entry, looked up): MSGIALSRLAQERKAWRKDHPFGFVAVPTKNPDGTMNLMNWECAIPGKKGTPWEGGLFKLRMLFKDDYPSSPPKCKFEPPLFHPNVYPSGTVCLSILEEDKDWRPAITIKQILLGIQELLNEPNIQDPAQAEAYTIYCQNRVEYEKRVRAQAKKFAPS
TPT1 inh: C. albicans TPT1 enzyme inhibition; recombinant caTPT1, FP RNA substrate dephosphorylation; inhibition, % at 5 µM; 300,000 compounds, 0.81% hits; AID 1962;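 active means inhibition above the mean of all tested compounds plus 3 SD, set per screening campaign, cut at about 24% in these data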
Rpn11 block: Rpn11 (human) deubiquitinase inhibition. calls only at 20 µM. AID 588493. human 26S proteasome, Ub4-pepOG fluorescence polarization; 20S core pre-blocked with epoxomicin. 360,000 compounds, 0.59% hits;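 active means inhibition at 20 µM, scaled to each plate's controls, above about 33%, limit read from the data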
SENP1 FRET inh: blocks the human SENP1 SUMO protease catalytic domain. Q9P0U3. recombinant SENP1 catalytic domain, CyPet-SUMO1-YPet FRET cleavage. inhibition, % at 10 µM. 360,000 compounds, 0.21% hits. AID 624204;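 active means inhibition at least 30% at 10 µM, raw YFP signal under a set limit, fluorescence ratio 0.5 to 1.5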
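material = recombinant human SENP1 catalytic domain, His6-tagged | quantity = 20 pM enzyme | reagent = 25 nM SUMO1 FRET substrate | compound dosing = 10 µM single point, 0.5% DMSO | timing = 50 min enzyme reaction, room temperature, light-protected | detection = FRET, CFP and YFP emission | control set = no-enzyme low, enzyme-DMSO high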
HNF4A DNA FP: change in binding of human HNF4 alpha to DNA | 360,000 compounds, 0.3% hits | activity change, % at 10 µM | HNF4a-FITC DNA binding, fluorescence polarization, 1 h; in the data active means activity change above about 30%, passing the limit was not always enough
CSN deneddyl inh: CSN deneddylation inhibition; Q92905; Purified CSN, SCF-Nedd8-OG deneddylation, fluorescence polarization; AID 651999; inhibition, % at 12.5 µM; 360,000 compounds, 0.38% hits;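 active means pattern-corrected inhibition above about 35%, with an unprinted fluorescence ratio check between 0.5 and 1.5, limit read from the data, passing the limit was not always enough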
Target sequence (Q92905 whole entry, looked up, one chain of several): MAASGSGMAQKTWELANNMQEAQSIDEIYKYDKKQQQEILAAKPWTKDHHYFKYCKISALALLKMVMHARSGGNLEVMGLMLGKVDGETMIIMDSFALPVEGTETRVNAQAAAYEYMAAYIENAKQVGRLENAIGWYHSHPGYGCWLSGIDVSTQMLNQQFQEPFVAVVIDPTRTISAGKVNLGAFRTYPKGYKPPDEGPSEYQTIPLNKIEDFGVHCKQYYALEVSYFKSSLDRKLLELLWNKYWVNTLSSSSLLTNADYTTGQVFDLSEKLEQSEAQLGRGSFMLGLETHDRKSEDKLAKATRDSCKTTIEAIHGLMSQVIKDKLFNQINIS
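Assay system: purified human Csn5 enzyme expressed in HEK293T cells; measure: % inhibition; also added: SCFSkp2-Nedd8OG substrate at 10 nM final; technique: fluorescence polarization; times: reaction 90 min, room temperature; medium: Tris buffer pH 7.5, NaCl, DTT, Tween-20, trehalose, ovalbumin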
TPT1 inh confirm: confirmation of Candida albicans TPT1 inhibitors; shares compounds with TPT1 inh; recombinant caTPT1, fluorescence polarization, RNase T1 coupled; inhibition, % at 5 µM; 2,400 compounds, 74% hits; AID 2149;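 active means inhibition above the primary screen limit, the mean inhibition of all tested compounds plus 3 SD, cut at about 25% in these data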
RNase T1 counter: RNase T1 inhibition in TPT1 counter-screen; shares compounds with TPT1 inh; RNase T1 cleavage, fluorescence polarization, 1536-well; inhibition, % at 5 µM; 2,400 compounds, 83% hits; AID 2153;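 active means inhibition above the solvent-only control well mean plus 3 SD, limit set per screening run, cut at about 23% in these data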;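 further: inhibitors block cleavage so intact labeled substrate keeps polarization high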
Target sequence (P00651 whole entry, looked up): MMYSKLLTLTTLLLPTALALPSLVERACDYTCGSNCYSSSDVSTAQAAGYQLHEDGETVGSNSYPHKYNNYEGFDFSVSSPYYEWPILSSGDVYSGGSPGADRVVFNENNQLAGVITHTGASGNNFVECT
Of the large screens only hits and unclear results are named; the others gave an inactive call (follow-up assays come after a bar, where shown).

CCN1C(=O)NC(=O)/C(=C\c2cn(CC(=O)N3CCCC3)c3ccccc23)C1=O	none
COCCN(C(=O)COC(=O)Cc1ccccc1)c1c(N)n(Cc2ccccc2)c(=O)[nH]c1=O	none (no result: SUMO HTRF inh)
C=CCNC(=S)/N=C/c1c(O)[nH]c(=O)[nH]c1=O	TPT1 inh 25.7 | TPT1 inh confirm inactive | RNase T1 counter 22.9
O=c1[nH]c(=S)n(-c2ccccc2F)c(O)c1C=Nc1ccc(N2CCOCC2)cc1	TPT1 inh 33, SENP1 FRET inh 67 | TPT1 inh confirm 47 | RNase T1 counter 60
Cc1cc(OCC(=O)OC(C)(C)C)c2c3c(c(=O)oc2c1)CCC3	none
Cn1cccc1/C=C1\C(=O)NC(=O)N(Cc2ccccc2)C1=O	TPT1 inh 24.9 | TPT1 inh confirm inactive | RNase T1 counter 33.8
CCOC(=O)c1cc2cc(OC)ccc2n1C1CCN(Cc2ccccc2)CC1	none (no result: SUMO HTRF inh, TPT1 inh, Rpn11 block)
O=c1c(C=NCc2cccs2)c(O)n(C2CCCCC2)c(=O)n1C1CCCCC1	none
O=c1[nH]c(=O)n(Cc2ccc(F)cc2)c(O)c1/C=N/Nc1ccccc1	none
CN1C(=O)C(=Cc2ccc(N3CCOCC3)o2)C(=O)N(C)C1=O	TPT1 inh 135.6 (not shown: Rpn11 block) | TPT1 inh confirm 147.9 | RNase T1 counter 144.9
O=c1[nH]c(=S)n(-c2ccc(F)cc2)c(O)c1/C=N/N1CCOCC1	none
Cn1c(O)c(/C=C2\C=Nc3ccc(Br)cc32)c(=O)n(C)c1=O	TPT1 inh 28 | TPT1 inh confirm inactive | RNase T1 counter inactive
Cc1ccc(Sc2ccc(C=C3C(=O)N(C)C(=O)N(C)C3=O)o2)cc1	none
N#Cc1c(/N=C/c2ccc(O)cc2O)sc2c1C1CCN2CC1	TPT1 inh 65.0, HNF4A DNA FP 40.4 | TPT1 inh confirm 106.3 | RNase T1 counter 107.3
CN(C)c1ccc(C=C(C#N)C#N)cc1	TPT1 inh 40 | TPT1 inh confirm 48 | RNase T1 counter 60
CCCCn1c(=O)c(C=Nc2cc([N+](=O)[O-])ccc2OC)c(O)n(CCCCl)c1=O	TPT1 inh 74 | TPT1 inh confirm 53 | RNase T1 counter 67
O=c1[nH]c(=S)n(-c2ccc(Br)cc2)c(O)c1C=Nc1ccc(N2CCOCC2)cc1	none
O=c1[nH]c2ccccc2n1C1CCN(C(c2cccs2)c2nnnn2-c2ccc3c(c2)OCCO3)CC1 (stereo not given)	none (no result: SUMO HTRF inh, TPT1 inh)
CC(C)(C)c1cc(C=C(C#N)C#N)cc(C(C)(C)C)c1O	TPT1 inh 60.8 (no result: SUMO HTRF inh) | TPT1 inh confirm 82.3 | RNase T1 counter 89.6
Cc1cccc(-n2c(O)c(/C=C3/C(c4ccccc4)=Nc4ccccc43)c(=O)[nH]c2=O)c1	none
Cn1cccc1/C=C1/C(=O)NC(=O)N(Cc2ccccc2)C1=O	none
O=c1[nH]c(=O)n(Cc2ccco2)c(O)c1C=NCCN1CCOCC1	TPT1 inh 24.8 | TPT1 inh confirm 30.1 | RNase T1 counter 41.9
CC1=C2CCC3C(CCC4=CC(=O)CCC43C)C2CC1 (stereo not given)	none (no result: SUMO HTRF inh, TPT1 inh)
COc1cc(/C=C/c2nc3ccccc3c(=O)n2-c2ccccc2O)ccc1O	TPT1 inh 26 (not shown: Rpn11 block) | TPT1 inh confirm 45 | RNase T1 counter 49
COC(=O)C1=Nc2ccccc2/C1=C\c1c(O)n(-c2cc(OC)ccc2OC)c(=O)[nH]c1=O	none
COc1ccc(C(=O)N2Cc3cnnn3-c3ccccc3C2C#N)cc1 (stereo not given)	none (no result: SUMO HTRF inh, TPT1 inh)
CC(Cc1ccccc1)NC(=O)/C=C/C(=O)O (stereo not given)	none
O=c1[nH]c(=O)n(-c2ccccc2F)c(O)c1/C=C1\C=Nc2ccccc21	TPT1 inh 55.6 | TPT1 inh confirm inactive | RNase T1 counter 28.7
C1=C(c2c[nH]c3ccccc23)CCNC1	TPT1 inh 79.7 (no result: Rpn11 block, SENP1 FRET inh, HNF4A DNA FP, CSN deneddyl inh) | TPT1 inh confirm 50.3 | RNase T1 counter 58.5
O=C1NC(=O)C(=CN2CCc3ccccc32)C(=O)N1	none
Cn1cccc1/C=C1/C(=O)NC(=O)N(Cc2ccc(F)cc2)C1=O	none
Cc1c(C=O)c2ccccc2n1Cc1ccccc1	none
O=[N+]([O-])c1cc2c(cc1CNCCc1ccc3c(c1)OCO3)OCO2	TPT1 inh 32 | TPT1 inh confirm inactive | RNase T1 counter inactive
O=c1c2ccccc2nc(/C=C/c2ccc(O)c(O)c2)n1-c1ccccc1	TPT1 inh 46 (not shown: Rpn11 block) | TPT1 inh confirm 49 | RNase T1 counter 57
NN=C(N)N	none (no result: SUMO HTRF inh)
O=c1c(C=Nc2cccnc2Cl)c(O)n(CCCCl)c(=O)n1C1CCCCC1	TPT1 inh 63.1, CSN deneddyl inh 49.5 (not shown: Rpn11 block) | TPT1 inh confirm 85.7 | RNase T1 counter 99.2
N#CC(C#N)=Cc1ccc(O)c(O)c1	none (no result: SUMO HTRF inh)
CCCCC1(CCC)C(=O)NC(=S)NC1=O	none (no result: SUMO HTRF inh, TPT1 inh)
Cc1cc(C)cc(-n2c(O)c(C=Nc3ccc(N4CCOCC4)cc3)c(=O)[nH]c2=S)c1	TPT1 inh 35 | TPT1 inh confirm 57 | RNase T1 counter 73
COc1ccc(-n2c(O)c(/C=C3\C=Nc4ccc(Br)cc43)c(=O)[nH]c2=O)c(OC)c1	TPT1 inh 39.1 | TPT1 inh confirm inactive | RNase T1 counter inactive
N#CC(C#N)=Cc1ccc(N2CCCC2)cc1	TPT1 inh 63 | TPT1 inh confirm 69 | RNase T1 counter 84
C=CCN1C(=O)NC(=O)/C(=C/c2cccn2C)C1=O	TPT1 inh 51.5 | TPT1 inh confirm inactive | RNase T1 counter inactive
Cc1cccc(-n2c(/C=C/c3ccc([N+](=O)[O-])o3)nc3ccccc3c2=O)c1	TPT1 inh 40 (not shown: Rpn11 block) | TPT1 inh confirm 56 | RNase T1 counter 52
CCN(CC)c1ccc(N=Cc2c(O)n(-c3ccc(Cl)cc3)c(=O)[nH]c2=O)cc1	TPT1 inh 27.0 (not shown: Rpn11 block) | TPT1 inh confirm 57.8 | RNase T1 counter 71.9
Cc1ccc2c(c1)N(C(=O)CCC(=O)N1CCC3(CC1)OCCO3)CC(C)O2 (stereo not given)	none
C=CCN1C(=O)NC(=O)/C(=C/c2ccoc2)C1=O	TPT1 inh 105.6 | TPT1 inh confirm inactive | RNase T1 counter inactive
O=Cc1c(C(=O)O)n(Cc2ccc(Cl)cc2)c2ccccc12	TPT1 inh 77, HNF4A DNA FP 81, CSN deneddyl inh 60 (not shown: Rpn11 block) | TPT1 inh confirm 174 | RNase T1 counter 161
O=C(O)Cn1cc(/C=C2\C(=O)NC(=O)N(Cc3ccco3)C2=O)c2ccccc21	none
COc1cccc(C(c2nnnn2-c2ccc3c(c2)OCCO3)N2CCC(n3c(=O)[nH]c4ccccc43)CC2)c1OC (stereo not given)	none (no result: SUMO HTRF inh, TPT1 inh)
CCN1C(=O)C(=Cc2ccc(C)s2)C(=O)N(CC)C1=S	TPT1 inh 31.4 (not shown: Rpn11 block) | TPT1 inh confirm inactive | RNase T1 counter inactive
O=C1NC(=O)N(Cc2ccccc2)C(=O)/C1=C\N1CCCc2ccccc21	TPT1 inh 28.9 | TPT1 inh confirm inactive | RNase T1 counter inactive
